Reference: ChEMBL document CHEMBL3853327 (J Med Chem, 2016)
pEC50, pIC50: −log10 of the molar value.

Experiments:
[1] = test system: Human immunodeficiency virus 1; experiment: Fold resistance, ratio of EC50 for HIV1 3B harboring reverse transcriptase F227L/V106A double mutant infected in human MT4 cells to EC50 for wild type HIV1 3B harboring reverse transcriptase infected in human MT4 cells; format: functional
Procedure, shortened: (§1)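 Fold resistance is the EC50 against the mutant HIV-1 strain divided by the EC50 against WT IIIB. Both EC50s come from the MT-4 MTT cytoprotection assay (5-day read, 100−300 CCID50 inoculum).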

[2] = target: Human immunodeficiency virus type 1 reverse transcriptase (Human immunodeficiency virus 1, UniProt Q72547, K103N/Y181C); experiment: Inhibition of recombinant HIV1 reverse transcriptase K103N/Y181C double mutant using DIG-dUTP/biotin-dUTP/dTTP assessed as suppression of biotin-dUTP incorporation after 1 hr by ELISA
[3] = test system: Human immunodeficiency virus 1; experiment: Antiviral activity against HIV1 3B harboring reverse transcriptase Y181C mutant infected in human MT4 cells assessed as protection against virus induced cytotoxicity after 5 days by MTT assay; format: functional, cell-based; settings: Human immunodeficiency virus 1, 3B, MT4, 120 h
Procedure, shortened: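 MTT cytopathicity assay in MT-4 cells (6 × 10^5 cells/mL). Compounds serially diluted 5-fold in triplicate wells, run in parallel on infected and mock-infected cells. Virus added at 100−300 CCID50 per well. Viability read spectrophotometrically at 540 and 690 nm after 5 days, using the median OD of three wells.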

[4] = test system: Human immunodeficiency virus 1; experiment: Fold resistance, ratio of EC50 for HIV1 3B harboring reverse transcriptase L100I mutant infected in human MT4 cells to EC50 for wild type HIV1 3B harboring reverse transcriptase infected in human MT4 cells; format: functional; procedure, shortened: as §1
[5] = Cytotoxicity against human mock-infected MT4 cells assessed as reduction in cell viability after 5 days by MTT assay; format: toxicity, cell-based
Procedure, shortened: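 Mock-infected MT-4 cells (6 × 10^5 cells/mL at seeding) with serial 5-fold compound dilutions in triplicate wells. Viability read by MTT after 5 days, absorbance at 540 and 690 nm, median OD of three wells. CC50 is the concentration reducing OD540 of mock-infected cells by 50%.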

[6] = Cmax in Sprague-Dawley rat plasma at 16 mg/kg administered through oral gavage measured at 5 mins to 24 hrs post dosing by LC/MS analysis; format: ADME, organism-based; set-up: dose 16 mg/kg, route oral; settings: in vivo
Procedure, shortened: (§2)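 Male Sprague-Dawley rats, ten randomly split into two groups (n = 5), single gavage dose of 8 or 16 mg·kg−1 in PEG 400/normal saline (70/30, V/V). Jugular sinus blood into heparinized tubes at 5 min to 24 h; plasma separated at 2200g for 8 min, stored −20 °C. Methanol precipitation with internal standard, LC-MS quantitation against plasma standard curves. Parameters reported as mean ± SD.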

[7] = test system: Human immunodeficiency virus 1; experiment: Antiviral activity against HIV1 3B harboring reverse transcriptase Y188L mutant infected in human MT4 cells assessed as protection against virus induced cytotoxicity after 5 days by MTT assay; format: functional, cell-based; settings: Human immunodeficiency virus 1, 3B, MT4, 120 h
Procedure, shortened: (§3)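 MTT cytopathicity assay in MT-4 cells (6 × 10^5 cells/mL). Compounds serially diluted 5-fold in triplicate wells, run in parallel on infected and mock-infected cells. Virus added at 100−300 CCID50 per well. Viability read spectrophotometrically at 540 and 690 nm after 5 days, using the median OD of three wells. EC50 is the concentration giving 50% protection from viral cytopathogenicity.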

Mus musculus [8] = experiment: Acute toxicity in Kunming mouse assessed as increase in body weight at 2000 mg/kg, ig after 1 week; format: organism-based; settings: in vivo, po, 168 h
Procedure, shortened: (§4)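 Kunming mice (18−22 g), fasted 12 h, then given a single intragastric dose suspended in PEG-400 (100 or 200 mg·mL−1 for 1000 or 2000 mg·kg−1). Six mice per dose group, half male and half female. Deaths and body-weight gain followed for 1 week.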

[9] = Apparent clearance during terminal phase in Sprague-Dawley rat plasma at 8 mg/kg administered through oral gavage measured at 5 mins to 24 hrs post dosing by LC/MS analysis; format: ADME, organism-based; settings: in vivo; procedure, shortened: as §2
[10] = Tmax in Sprague-Dawley rat plasma at 16 mg/kg administered through oral gavage measured at 5 mins to 24 hrs post dosing by LC/MS analysis; format: ADME, organism-based; settings: in vivo; procedure, shortened: as §2
Mus musculus [11] = experiment: Acute toxicity in Kunming mouse assessed as mortality at 2000 mg/kg, ig after 1 week; format: organism-based; settings: in vivo, po, 168 h; procedure, shortened: as §4
[12] = AUMC (0 to infinity) in Sprague-Dawley rat plasma at 8 mg/kg administered through oral gavage measured at 5 mins to 24 hrs post dosing by LC/MS analysis; format: ADME, organism-based; settings: in vivo; procedure, shortened: as §2
[13] = AUMC (0 to t) in Sprague-Dawley rat plasma at 8 mg/kg administered through oral gavage measured at 5 mins to 24 hrs post dosing by LC/MS analysis; format: ADME, organism-based; settings: in vivo; procedure, shortened: as §2
[14] = Selectivity index, ratio of CC50 for human mock-infected MT4 cells to EC50 for HIV1 RES056 harboring reverse transcriptase K103N/Y181C double mutant infected in human MT4 cells; format: toxicity, cell-based; settings: MT4 cells (mock-infected for CC50, HIV-1 infected for EC50)
Procedure, shortened: (§5)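 Selectivity index is CC50/EC50. CC50 is the concentration that reduces OD540 of mock-infected MT-4 cells by 50% in the 5-day MTT assay. EC50 is the 50% protection from virus-induced cytopathicity, measured in parallel on infected wells.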

[15] = VRT (0 to infinity) in Sprague-Dawley rat plasma at 8 mg/kg administered through oral gavage measured at 5 mins to 24 hrs post dosing by LC/MS analysis; format: ADME, organism-based; settings: in vivo; procedure, shortened: as §2
[16] = AUC (0 to infinity) in Sprague-Dawley rat plasma at 16 mg/kg administered through oral gavage measured at 5 mins to 24 hrs post dosing by LC/MS analysis; format: ADME, organism-based; set-up: dose 16 mg/kg, time infinity, route oral; settings: in vivo; procedure, shortened: as §2
[17] = Apparent clearance during terminal phase in Sprague-Dawley rat plasma at 16 mg/kg administered through oral gavage measured at 5 mins to 24 hrs post dosing by LC/MS analysis; format: ADME, organism-based; settings: read-out: CLz/F (converted); procedure, shortened: as §2
[18] = Apparent half life in Sprague-Dawley rat plasma at 8 mg/kg administered through oral gavage measured at 5 mins to 24 hrs post dosing by LC/MS analysis; format: ADME, organism-based; settings: in vivo; procedure, shortened: as §2
[19] = Apparent volume of distribution during terminal phase in Sprague-Dawley rat plasma at 16 mg/kg administered through oral gavage measured at 5 mins to 24 hrs post dosing by LC/MS analysis; format: ADME, organism-based; settings: read-out: Vz/F; procedure, shortened: as §2
[20] = test system: Human immunodeficiency virus 1; experiment: Antiviral activity against HIV1 3B harboring reverse transcriptase E138K mutant infected in human MT4 cells assessed as protection against virus induced cytotoxicity after 5 days by MTT assay; format: functional, cell-based; settings: Human immunodeficiency virus 1, 3B, MT4, 120 h; procedure, shortened: as §3
[21] = MRT (0 to t) in Sprague-Dawley rat plasma at 8 mg/kg administered through oral gavage measured at 5 mins to 24 hrs post dosing by LC/MS analysis; format: ADME, organism-based; procedure, shortened: as §2
[22] = VRT (0 to t) in Sprague-Dawley rat plasma at 8 mg/kg administered through oral gavage measured at 5 mins to 24 hrs post dosing by LC/MS analysis; format: ADME, organism-based; settings: in vivo; procedure, shortened: as §2
[23] = Apparent half life in Sprague-Dawley rat plasma at 16 mg/kg administered through oral gavage measured at 5 mins to 24 hrs post dosing by LC/MS analysis; format: ADME, organism-based; settings: in vivo; procedure, shortened: as §2
[24] = test system: Human immunodeficiency virus 1; experiment: Potency index, ratio of ETV EC50 to compound EC50 for HIV1 3B harboring reverse transcriptase F227L/V106A double mutant infected in human MT4 cells; format: functional
[25] = Selectivity index, ratio of CC50 for human mock-infected MT4 cells to EC50 for HIV1 3B harboring reverse transcriptase E138K mutant infected in human MT4 cells; format: toxicity, cell-based; settings: MT4 cells (mock-infected for CC50, HIV-1 infected for EC50); procedure, shortened: as §5

Cc1cc(C#N)cc(C)c1Oc1nc(NC2CCN(Cc3ccc(S(N)(=O)=O)cc3)CC2)nc2ccsc12
Ratio EC50 [1]: <3 | pIC50 [2]: 6.44 | pEC50 [3]: 8.49 | Ratio EC50 [4]: <3 | CC50 at 120 h [5]: > 228000 nM | Cmax [6]: 472 ng/mL | pEC50 [7]: 8.52 | Activity (Mus musculus [8]): Non-Toxic | CLz/F [9]: 172 mL/min/kg | Tmax [10]: 0.8 h | Activity (Mus musculus [11]): Non-Toxic | AUMC [12]: 6474.1 ug/L.hr | AUMCt [13]: 5690.8 ug/L.hr | selectivity ratio [14]: 53500 | VRT [15]: 13.31 hr2 | AUC [16]: 1756.7 ng·h/mL | CL/F [17]: 155 mL/min/kg | t1/2(app) [18]: 2.51 h | Vd/F [19]: 50.1 L/kg | pEC50 [20]: 8.54 | MRT last [21]: 3.44 h | VRT(t) [22]: 7.78 hr2 | t1/2(app) [23]: 3.6 h | Ratio EC50 [24]: 7 | selectivity ratio [25]: > 75800
